Assay results published in article PMC9157583 (Alzheimer's & Dementia : Translational Research & Clinical …, 2022).
Where “and” joins values, the source holds several entries; their conditions need not be identical. Equal entries are not always repeated. Where two headings read alike, the source gives them in different places.

Columns and labels:
[1] = tested on: individuals with dementia with Lewy bodies; assay type: in vivo, human; details: bosutinib 100 mg once daily, 12 weeks
[2] = Pharmacokinetics: bosutinib concentration in plasma of DLB participants; assay type: in vivo, human; details: for Tmax / AUC / Cmax: human; for AUC: AUC0‐4, plasma
[3] = target: Src (Homo sapiens, UniProt P12931); experiment: Phospho‐Src; assay type: in vivo; details: bosutinib 100 mg compared to placebo, 12 weeks
Src, sequence (P12931 whole entry): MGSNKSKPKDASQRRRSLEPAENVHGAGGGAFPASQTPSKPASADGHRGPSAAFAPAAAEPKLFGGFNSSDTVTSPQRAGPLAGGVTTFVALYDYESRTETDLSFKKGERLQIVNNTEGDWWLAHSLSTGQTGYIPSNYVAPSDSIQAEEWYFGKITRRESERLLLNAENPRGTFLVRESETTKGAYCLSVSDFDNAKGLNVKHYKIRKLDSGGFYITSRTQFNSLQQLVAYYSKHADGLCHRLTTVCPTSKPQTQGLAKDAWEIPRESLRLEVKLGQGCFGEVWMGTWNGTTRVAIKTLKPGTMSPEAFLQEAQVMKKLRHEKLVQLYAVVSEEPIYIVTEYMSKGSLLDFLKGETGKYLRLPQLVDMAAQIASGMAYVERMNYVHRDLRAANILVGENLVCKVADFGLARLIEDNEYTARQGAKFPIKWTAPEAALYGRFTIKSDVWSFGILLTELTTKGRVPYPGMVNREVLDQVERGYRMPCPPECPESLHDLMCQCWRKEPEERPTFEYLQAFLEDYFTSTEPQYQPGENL
Method in brief: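 Phospho-Src was assayed with a PathScan sandwich ELISA. CSF or plasma was added to wells coated with rabbit polyclonal antibody that captures Src phosphorylated at Tyr416. Samples came from DLB participants at baseline and after 12 weeks of oral test compound 100 mg daily or placebo. Within-group changes used a one-tailed paired Wilcoxon test; between-group changes used a one-tailed Welch-corrected unpaired t-test.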

[4] = tested on: dopamine metabolites DOPAC and HVA; experiment: Quantification of dopamine metabolites DOPAC and HVA; assay type: in vivo, human; details: bosutinib 100 mg compared to placebo, 12 weeks
Method in brief: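 CSF DOPAC and HVA were derivatized with benzoyl chloride and quantified by UHPLC-MS/MS. CSF was obtained by lumbar puncture at baseline and week 12, 1–4 h after oral test compound 100 mg daily or placebo and ~2 h after the last levodopa dose. Values were given as mean ± SD, with one-sided tests at 5% type I error and 90% CI.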

[5] = tested on: alpha‐synuclein; experiment: Total alpha‐synuclein ELISA in CSF and plasma; assay type: in vivo, human; details: bosutinib 100 mg compared to placebo, 12 weeks
Method in brief: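 Total alpha-synuclein in CSF and plasma was measured by solid-phase sandwich ELISA per the kit protocol, and the CSF/plasma ratio was calculated from the two levels. Samples were taken at baseline and week 12 from DLB participants given oral test compound 100 mg daily or placebo. Changes were compared within groups by one-tailed paired Wilcoxon test and between groups by one-tailed Welch t-test.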

[6] = tested on: alpha‐synuclein oligomer; experiment: Oligomeric alpha‐synuclein ELISA in CSF and plasma; assay type: in vivo, human; details: CSF or plasma, bosutinib vs placebo
Method in brief: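 Oligomeric alpha-synuclein in CSF and plasma was quantified with a commercial quantitative ELISA kit per the manufacturer's protocol. Samples were drawn at baseline and week 12 from DLB participants on oral test compound 100 mg daily or matching placebo, 1–4 h after dosing and ~2 h after the last levodopa dose.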

[7] = tested on: Aβ40, Aβ42, total tau, p‐tau 181; experiment: Aβ40, Aβ42, total tau, and p‐tau 181 ELISA in CSF and plasma; assay type: in vivo, human; details: CSF or plasma, bosutinib vs placebo
Method in brief: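 Plasma (10 mL blood) and lumbar-puncture CSF (~15 mL) were taken at baseline and at week 12 from DLB participants randomized 1:1 to oral test compound 100 mg daily or placebo. Sampling was 1–4 h post-dose, ~2 h after the last levodopa dose. Aβ40, Aβ42, total tau and p-tau181 were measured by Milliplex ELISA, with CSF and plasma run in parallel using the same reagents.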

[8] = tested on: individuals with dementia with Lewy bodies; experiment: Exploratory clinical assessments; assay type: in vivo, human; details: change 12 week‐ baseline, bosutinib 100 mg vs. placebo; interval in brackets
[9] = tested on: Abl/SRC; details: cited from earlier work
[10] = open label study, 12 months; cited from earlier work
[11] = cited from earlier work
[12] = for AUC / Cmax / Tmax: human, in vivo, po; for AUC: AUC0‐4, CSF
[13] = 100 mg, 12 weeks vs single dose
[14] = plasma, single oral dose 500 mg, normal individuals, n = 6
[15] = CSF, 100 mg, 12 weeks vs single dose
[16] = 100 mg, CSF, multiple oral doses 100 mg once daily, 12 weeks
[17] = 100 mg, CSF, single oral dose 100 mg
[18] = 200 mg, CSF, single oral dose 200 mg

COc1cc(Nc2c(C#N)cnc3cc(OCCCN4CCN(C)CC4)c(OC)cc23)c(Cl)cc1Cl [Bosutinib, Bosutinib monohydrate]
Prolongation of QTc intervals [1]: no prolongation of QTc intervals
Serious adverse events (SAEs) [1]: no serious adverse events
Total dropped out ([1]; DLB, N = 13, number (%)): 0 (0%)
Adverse event: Dizziness, number of events (%) ([1]; N = 13): 1 (7.7%)
Adverse event: Falls, number of events (%) ([1]; N = 13): 3 (23.1%)
Adverse event: Flu, number of events (%) ([1]; N = 13): 0 (0%)
Adverse event: Impaction, number of events (%) ([1]; N = 13): 0 (0%)
Adverse event: Liver transaminases, number of events (%) ([1]; N = 13): 1 (7.7%)
Adverse event: Pain, number of events (%) ([1]; N = 13): 3 (23.1%)
Adverse event: Post‐lumbar puncture headache, number of events (%) ([1]; N = 13): 1 (7.7%)
Adverse event: Upper respiratory infection, number of events (%) ([1]; N = 13): 0 (0%)
Adverse event: Urinary incontinence, number of events (%) ([1]; N = 13): 1 (7.7%)
Adverse event: Urinary tract infection, number of events (%) ([1]; N = 13): 1 (7.7%)
Total number of adverse events (AEs) ([1]; N = 13, 9 in placebo, P = 0.68): 11
Increase of plasma exposure (AUC0‐4), multiple doses compared to a single dose [2, 13]: ~3 fold
Increase of plasma level (Cmax), multiple doses compared to a single dose [2, 13]: more than 2 fold
Tmax ([2]; oral, Tmax in the current study, between 0 and 4 hours, current study): 3 to 4 h
AUC ([2]; po, 100 mg, multiple oral doses 100 mg once daily, 12 weeks): 73.1 ng·h/mL and 0.138 µM·h
AUC ([2]; po, 100 mg, single oral dose 100 mg): 25 ng·h/mL and 0.0479 µM·h
Cmax ([2]; po, 100 mg, multiple oral doses 100 mg once daily, 12 weeks, n = 13): 29.9 ng/mL and 56.4 nM
Cmax ([2]; po, 100 mg, single oral dose 100 mg, n = 9): 13.5 ng/mL and 25.5 nM
Tmax ([2]; po, 100 mg, Tmax, multiple oral doses 100 mg once daily, 12 weeks): 4 h
Tmax ([2]; po, 100 mg, Tmax, single oral dose 100 mg, sampling 0 to 4 hours): 3 h
AUC ([2]; po, 200 mg, single oral dose 200 mg): 36.9 ng·h/mL and 0.0696 µM·h
Cmax ([2]; po, 200 mg, single oral dose 200 mg, n = 9): 19.6 ng/mL and 37 nM
CSF p‐Src ([3]; CSF, Figure 2D): could not demonstrate differences
Plasma active Src phosphorylated at Tyr416 ([3]; plasma, Figure 2C): significantly reduced
CSF DOPAC level ([4]; CSF, Figure 2E): no statistically significant difference
CSF HVA level ([4]; CSF, Figure 2F): no statistically significant difference
Plasma DOPAC level ([4]; plasma, Figure 2G): significantly reduced
Plasma HVA level ([4]; plasma, Figure 2H): significantly reduced
CSF alpha‐synuclein level ([5]; CSF, Figure 2I): significantly reduced
CSF:plasma of alpha‐synuclein ([5]; Figure 2K): reduced
Oligomeric alpha‐synuclein [6]: no differences
Aβ40 [7]: no differences
Aβ42 [7]: no differences
Total tau [7]: no differences
p‐tau181 [7]: no differences
Alzheimer's Disease Assessment Scale–Cognitive subscale (ADAS‐Cog) [8]: −0.66 (−4.67, 3.33)
Clinician Assessment of Fluctuation (CAF) [8]: 1 (−2,3)
Irritability and Apathy Scale (IAS)‐_Participant_APATHY [8]: 0 (−3, 4)
Irritability and Apathy Scale (IAS)‐_Participant_IRRITABILITY [8]: 0 (−2, 3)
Irritability and Apathy Scale (IAS)‐_Partner_APATHY [8]: −1 (−4, 2)
Irritability and Apathy Scale (IAS)‐_Partner_IRRITABILITY [8]: 1 (−1, 4)
Montreal Cognitive Assessment (MoCA) [8]: 0 (−1, 2)
Neuropsychiatric Inventory (NPI) frequency x severity [8]: 0 (−8, 9)
Neuropsychiatric Inventory (NPI)_Caregiver Distress [8]: 2 (−1, 6)
Problem Behaviours Assessment (PBA) [8]: 1 (−14, 10)
Timed Up and Go [8]: 0 (−3, 2)
Unified Parkinson's Disease Rating Scale (Activities of Daily Living)‐Part II [8]: −1 (−3, 2)
Unified Parkinson's Disease Rating Scale (Motor)‐Part III [8]: 0 (−4, 4)
Unified Parkinson's Disease Rating Scale (SUM Part II+III) [8]: −1 (−6, 5)
Unified Parkinson's Disease Rating Scale (UPDRS‐Cognition)‐Part I [8]: 0 (−2, 1)
Unified Parkinson's Disease Rating Scale (total Part I+III) [8]: −2 (−7, 6)
IC50 [9]: 1.2 nM
Repeatable Battery for the Assessment of Neuropsychological Status (RBANS) [10]: less decline
Tmax in previous studies ([11]; between 0 and 24 hours): around 6 hours
AUC0‐24 [11, 14]: 2190 ± 661 ng/h/mL
Tmax [11, 14]: 3.50 (2.00–6.00) hrs
Increase of CSF exposure (AUC0‐4), multiple doses compared to a single dose [12, 15]: 10 fold
Increase of CSF level (Cmax), multiple doses compared to a single dose [12, 15]: 9 fold
AUC ([12]; 100 mg, multiple oral doses 100 mg once daily, 12 weeks): 1.15 ng·h/mL and 0.00216 µM·h
AUC ([12]; 100 mg, single oral dose 100 mg): 0.14 ng·h/mL and 0.00026 µM·h
Cmax [12, 16]: 0.94 ± 0.32 nM
Cmax ([12]; 100 mg, CSF, multiple oral doses 100 mg once daily, 12 weeks, n = 13): 0.5 ± 0.17 ng/mL
Cmax [12, 17]: 0.11 ± 0.08 nM
Cmax ([12]; 100 mg, CSF, single oral dose 100 mg, n = 9): 0.06 ± 0.04 ng/mL
Tmax [12, 16]: 3 h
Tmax [12, 17]: 2 h
AUC ([12]; 200 mg, single oral dose 200 mg): 0.24 ng·h/mL and 0.00044 µM·h
Cmax [12, 18]: 0.25 ± 0.09 nM
Cmax ([12]; 200 mg, CSF, single oral dose 200 mg, n = 9): 0.13 ± 0.06 ng/mL
Tmax [12, 18]: 4 h
